The source made the active and inactive calls. No cut-off for these calls is given here.
Tests used:
A-375 [1] = experiment: Antitumor activity against human A375 cells xenografted in athymic nude mouse assessed as tumor growth inhibition at 60 mg/kg, ip once daily administered 7 days after inoculation for 22 days; format: functional; set-up: scale not given: the % may be the effect or the level left; details: route intraperitoneal
How it was run: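 Male athymic nude mice, 4–5 weeks old, injected subcutaneously in the right flank with A375 cells (5 × 10^7/mL, 100 μL, 1:1 Matrigel). Grouped at about 150 mm3 (~day 7), n = 8. DTIC in saline given ip once daily. Caliper volume a×b²×0.5 measured twice weekly; % reduction 100×[(T–T0)/(C–C0)] at day 22. Body weight monitored.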

A-375 [2] = experiment: Inhibition of human A375 cells colony formation at 2 uM after 7 days by colony-formation assay; format: functional, cell-based
SF-539 = experiment: Growth inhibition of human SF539 cells; format: functional; details: for CC50: read-out: LC50 (the source's name)
A549 = experiment: Growth inhibition of human A549 cells; format: functional
T47D = experiment: Growth inhibition of human T47D cells; format: functional
NCI/ADR-RES = experiment: Growth inhibition of human NCI/ADR-RES cells; format: functional; details: for CC50: read-out: LC50 (the source's name)
MCF7 = experiment: Growth inhibition of human MCF7 cells; format: functional
SK-MEL-2 = experiment: Growth inhibition of human SK-MEL-2 cells; format: functional
OVCAR-8 = experiment: Growth inhibition of human OVCAR8 cells; format: functional; details: for CC50: read-out: LC50 (the source's name)
LNCaP [3] = experiment: Cell cycle arrest in human LNCAP cells by assessed as increase in accumulation at subG1 phase […] by flow cytometry; format: functional, cell-based
KM12 = experiment: Growth inhibition of human KM12 cells; format: functional
Mus musculus = experiment: Toxicity in ip dosed athymic nude mouse assessed as body weight loss; format: organism-based; details: in vivo
How it was run: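 Male athymic nude mice (4–5 weeks) given subcutaneous A375 cells in Matrigel (1:1). At about 150 mm3, near day 7, split into groups of n = 8. Dosed at 5 or 10 mg/kg in 80% Tween 80/20% Captex 200, injected once daily for 22 days. Vehicle (intraperitoneal) and DTIC 60 mg/kg controls. Body weight and activity monitored throughout.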

RXF 393 = experiment: Growth inhibition of human RXF393 cells; format: functional; details: for CC50: read-out: LC50 (the source's name)
UACC-62 = experiment: Growth inhibition of human UACC62 cells; format: functional; details: for CC50: read-out: LC50 (the source's name)
A-375 [4] = experiment: Antitumor activity against human A375 cells xenografted in athymic nude mouse assessed as tumor growth inhibition at 5 mg/kg, ip once daily administered 7 days after inoculation for 22 days; format: functional; set-up: scale not given: the % may be the effect or the level left; details: route intraperitoneal
How it was run: (§1)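 Male athymic nude mice, 4–5 weeks old, received 2.5 × 10^6 A375 cells (FBS-free DMEM mixed 1:1 with Matrigel) subcutaneously in the right dorsal flank. At about 150 mm3 (~day 7), mice were grouped by tumor size (n = 8). Drug in 80% Tween 80/20% Captex 200 was injected daily, with vehicle controls i.p. Calipers twice weekly (a×b²×0.5); % reduction at day 22 = 100×[(T–T0)/(C–C0)]. Body weight tracked.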

A-375 [5] = experiment: Inhibition of human A375 cells colony formation at 100 uM after 7 days by colony-formation assay; format: functional, cell-based
SNB-75 = experiment: Growth inhibition of human SNB75 cells; format: functional; details: for CC50: read-out: LC50 (the source's name)
ACHN = experiment: Growth inhibition of human ACHN cells; format: functional; details: for CC50: read-out: LC50 (the source's name)
NCI-H322M = experiment: Growth inhibition of human NCI-H322M cells; format: functional; details: for CC50: read-out: LC50 (the source's name)
A-375 [6] = experiment: Antitumor activity against human A375 cells xenografted in athymic nude mouse assessed as tumor growth inhibition at 10 mg/kg, ip once daily administered 7 days after inoculation for 22 days; format: functional; set-up: scale not given: the % may be the effect or the level left; details: route intraperitoneal; how it was run: as §1
M14 = experiment: Growth inhibition of human M14 cells; format: functional; details: for CC50: read-out: LC50 (the source's name)
K562 = experiment: Growth inhibition of human K562 cells; format: functional
A-375 [7] = experiment: Cell cycle arrest in human A375 cells by assessed as increase in accumulation at subG1 phase […] by flow cytometry; format: functional, cell-based
MDA-MB-468 = experiment: Growth inhibition of human MDA-MB-468 cells; format: functional
MOLT-4 = experiment: Growth inhibition of human MOLT4 cells; format: functional; details: for CC50: read-out: LC50 (the source's name)
U-251 = experiment: Growth inhibition of human U251 cells; format: functional; details: for CC50: read-out: LC50 (the source's name)
A-375 [8] = experiment: Inhibition of human A375 cells colony formation at 20 uM after 7 days by colony-formation assay; format: functional; details: A-375, 168 h
SK-OV-3 = experiment: Growth inhibition of human SKOV3 cells; format: functional; details: for CC50: read-out: LC50 (the source's name)
IGROV-1 = experiment: Growth inhibition of human IGROV1 cells; format: functional; details: for CC50: read-out: LC50 (the source's name)
Malme-3M = experiment: Growth inhibition of human MALME-3M cells; format: functional
PPC-1 = experiment: Antiproliferative activity against human PPC1 cells after 96 hrs by SRB assay; format: functional, cell-based; details: PPC-1, 96 h
How it was run: (§2)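 Prostate lines in RPMI1640/10% FBS; RH7777 in DMEM/10% FBS. Cells TCA-fixed, stained with 0.4% SRB, absorbance read at 540 nm. IC50 from nonlinear regression of % survival against concentration.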

PC-3 = experiment: Antiproliferative activity against human PC3 cells after 96 hrs by SRB assay; format: functional, cell-based; details: PC-3, 96 h
DU-145 = experiment: Antiproliferative activity against human DU145 cells after 96 hrs by SRB assay; format: functional, cell-based; details: DU-145, 96 h; how it was run: as §2
HOP-92 = experiment: Growth inhibition of human HOP92 cells; format: functional
CAKI-1 = experiment: Growth inhibition of human Caki1 cells; format: functional
LNCaP [9] = experiment: Antiproliferative activity against human LNCAP cells after 96 hrs by SRB assay; format: functional, cell-based; how it was run: as §2
[10] = read-out: LC50 (the source's name)

## CCCCCCCCCCCCCCCCNC(=O)[C@@H]1CSC(c2ccc(NC(C)=O)cc2)N1 (mixture of isomers)
A-375 [1]
  Activity: 42%
A-375 [2]
  Activity: Active
SF-539
  GI50: 260 nM
  TGI: 700 nM
  CC50: 2810 nM
A549
  GI50: 360 nM
  TGI: 1350 nM
A549; [10]
  CC50: 5280 nM
T47D
  GI50: 240 nM
  TGI: 530 nM
T47D; [10]
  CC50: 2300 nM
NCI/ADR-RES
  GI50: 250 nM
  TGI: 520 nM
  CC50: 170 nM
MCF7
  GI50: 190 nM
  TGI: 380 nM
MCF7; [10]
  CC50: 800 nM
SK-MEL-2
  GI50: 250 nM
  TGI: 540 nM
SK-MEL-2; [10]
  CC50: 1750 nM
OVCAR-8
  GI50: 280 nM
  TGI: 730 nM
  CC50: > 100000 nM
LNCaP [3]
  Activity: Dose-dependent effect
KM12
  GI50: 180 nM
  TGI: 330 nM
KM12; [10]
  CC50: 580 nM
Mus musculus
  Activity: Non-toxic
RXF 393
  GI50: 200 nM
  TGI: 350 nM
  CC50: 620 nM
UACC-62
  GI50: 1080 nM
  TGI: 2330 nM
  CC50: 50200 nM
A-375 [4]
  Activity: 25%
A-375 [5]
  Activity: Active
SNB-75
  GI50: 180 nM
  TGI: 330 nM
  CC50: 580 nM
ACHN
  GI50: 210 nM
  TGI: 470 nM
  CC50: 1100 nM
NCI-H322M
  GI50: 280 nM
  TGI: 850 nM
  CC50: 3220 nM
A-375 [6]
  Activity: 62%
M14
  GI50: 170 nM
  TGI: 330 nM
  CC50: 620 nM
K562
  GI50: 210 nM
  TGI: 430 nM
K562; [10]
  CC50: 900 nM
A-375 [7]
  Activity: Dose-dependent effect
MDA-MB-468
  GI50: 220 nM
  TGI: 510 nM
MDA-MB-468; [10]
  CC50: 1540 nM
MOLT-4
  GI50: 150 nM
  TGI: 340 nM
  CC50: 790 nM
U-251
  GI50: 180 nM
  TGI: 330 nM
  CC50: 620 nM
A-375 [8]
  inhibition at 20 µM: 75%
SK-OV-3
  GI50: 380 nM
  TGI: 1130 nM
  CC50: 3480 nM
IGROV-1
  GI50: 170 nM
  TGI: 340 nM
  CC50: 650 nM
Malme-3M
  GI50: 320 nM
  TGI: 1110 nM
Malme-3M; [10]
  CC50: 3950 nM

## CCCCCCCCCCCCCCCCCCNC(=O)[C@@H]1CSC(c2ccccc2)N1 (mixture of isomers)
PPC-1
  IC50: 2400 nM
SF-539
  GI50: 1720 nM
  TGI: 3090 nM
  CC50: 5560 nM
PC-3
  IC50: 10000 nM
NCI/ADR-RES
  GI50: 2020 nM
  TGI: 3850 nM
  CC50: 7370 nM
DU-145
  IC50: 10800 nM
OVCAR-8
  GI50: 2240 nM
  TGI: 6140 nM
  CC50: > 100000 nM
HOP-92
  GI50: 2060 nM
  TGI: 4120 nM
HOP-92; [10]
  CC50: 8270 nM
RXF 393
  GI50: 1550 nM
  TGI: 3010 nM
  CC50: 5850 nM
UACC-62
  GI50: 2140 nM
  TGI: 3780 nM
  CC50: 6680 nM
CAKI-1
  GI50: 2300 nM
  TGI: 4310 nM
CAKI-1; [10]
  CC50: 8080 nM
SNB-75
  GI50: 2640 nM
  TGI: 4150 nM
  CC50: 6540 nM
ACHN
  GI50: 2120 nM
  TGI: 4900 nM
  CC50: 13500 nM
NCI-H322M
  GI50: 2280 nM
  TGI: 5150 nM
  CC50: 15400 nM
LNCaP [9]
  IC50: 4200 nM
M14
  GI50: 1440 nM
  TGI: 2750 nM
  CC50: 5240 nM
MOLT-4
  GI50: 860 nM
  TGI: 2430 nM
  CC50: 6510 nM
U-251
  GI50: 1800 nM
  TGI: 3190 nM
  CC50: 5650 nM
SK-OV-3
  GI50: 2900 nM
  TGI: 5650 nM
  CC50: 18600 nM
IGROV-1
  GI50: 2300 nM
  TGI: 5470 nM
  CC50: 18900 nM

— ChEMBL document CHEMBL1159121, “Synthesis, in vitro structure-activity relationship, and in vivo studies of 2-arylthiazolidine-4-carboxylic acid amides as anticancer agents” (Bioorg Med Chem, 2010)
